ERAP1 HTS inh = inhibitors of human ERAP1 aminopeptidase. AID 652197. 340,000 compounds, 0.15% hits. inhibition, % at 10.7 µM. recombinant ERAP1, Leu-AMC fluorescence, 60 min. Q9NZ08;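 active means mean replicate inhibition of at least 30%, or all replicates individually reaching that 30% level; inactive means mean below 30% and not every replicate reaching it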;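 further: 0% = neutral control wells and 100% = L-leucinethiol positive control wells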
PGC1a acetyl inh = modulators of PGC1a acetylation; U2OS PGC1a acetylation, AlphaScreen anti-acetyl-lysine; with virally co-expressed GCN5 acetyltransferase; inhibition, % at 15.6 µM; 350,000 compounds, 0.17% hits; AID 651687;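 active means every replicate shows inhibition of at least 40%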;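 further: 0% = neutral control wells and 100% = positive control wells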
C2C12 statin = suppressors of simvastatin-induced myotoxicity in C2C12 myotubes | ATP luminescence, 48 h; scaled: DMSO 0, geranylgeraniol control 100 | rescue of ATP level, % at 7.49 µM | 330,000 compounds, 0.78% hits;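 active means mean ATP rescue above about 67%, or every replicate alone reaching that limit, limit read from the data, passing the limit was not always enough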;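 further: myotubes were challenged with 10 µM simvastatin during compound exposure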
Rtt109 Vps75 = C. albicans Rtt109 histone acetyltransferase inhibition. AID 540336. inhibition, % at 34.9 µM. Q5AAJ8. 330,000 compounds, 0.16% hits. purified Rtt109/Vps75, ThioGlo CoA-SH fluorescence, 4 h;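 active means inhibition of at least 50% in every replicate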
Target sequence (Q5AAJ8 whole entry, looked up): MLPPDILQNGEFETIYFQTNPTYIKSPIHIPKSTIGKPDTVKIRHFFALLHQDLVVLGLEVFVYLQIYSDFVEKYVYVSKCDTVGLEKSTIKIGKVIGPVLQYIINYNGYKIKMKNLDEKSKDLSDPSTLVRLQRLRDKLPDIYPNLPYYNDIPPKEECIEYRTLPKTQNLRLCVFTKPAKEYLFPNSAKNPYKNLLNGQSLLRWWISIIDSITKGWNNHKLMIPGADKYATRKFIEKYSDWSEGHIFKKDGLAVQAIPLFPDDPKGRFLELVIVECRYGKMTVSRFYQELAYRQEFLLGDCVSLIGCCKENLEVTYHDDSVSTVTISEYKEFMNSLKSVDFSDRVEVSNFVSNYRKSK
S100A4 MyoIIA = S100A4-myosin IIA interaction inhibition. 360,000 compounds, 0.14% hits. S100A4/TAMRA-MyoIIA peptide fluorescence polarization. P26447. inhibition, % at 10.7 µM;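 active means mean inhibition of at least 70% across replicates, with every replicate also reaching that level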
Target sequence (P26447 whole entry, looked up): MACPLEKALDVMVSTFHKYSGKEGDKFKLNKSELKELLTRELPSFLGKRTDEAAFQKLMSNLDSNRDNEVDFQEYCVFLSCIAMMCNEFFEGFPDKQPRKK
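Material: S100A4 monomer (human). Medium: Calcium-containing HEPES buffer, pH 7.2. Probe or stimulus: labelled myosin peptide probe, 5 nM. Compound dosing: one concentration per compound. Timing: polarization read 5 min after assay mix addition, stable 5–60 min. Benchmarks: DMSO as neutral control, TFP as positive control.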
* = called active by the depositor; i = inactive; . = no result given. Only some compounds are listed: those with a hit (about 0.98% of all), similar ones and a draw of the others.

SMILES	ERAP1 HTS inh	PGC1a acetyl inh	C2C12 statin	Rtt109 Vps75	S100A4 MyoIIA
CC1(c2ccccc2)CC(C)(C)N2C(=O)C3(C(C#N)=C(N)Oc4cc(O)ccc43)c3cccc1c32 (stereo not drawn)	5.3	-1.1	87.1*	10.0	0.5
CCc1cc[n+](-c2nc([O-])sc2C=O)cc1	.	7.3	108.1*	4.1	.
C[C@H](CO)N1C[C@H](C)[C@H](CN(C)C(=O)c2ccccc2)OCCCC[C@H](C)Oc2ccc(NC(=O)Nc3ccc(C(F)(F)F)cc3)cc2C1=O	-0.7	-8.1	.	.	14.5
Cc1ccc(OCC(=O)Nc2nnc(S(=O)(=O)N3CCCCCC3)s2)cc1C	0.1	-0.3	-2.6	-16.6	-6.1
Oc1[nH]c2ccccc2c1N=Nc1nc(Nc2ccccc2)nc(N2CCOCC2)n1	70.2*	-1.7	-76.6	2.8	0.5
COCCNC(=O)C[C@@H]1C[C@H]2c3cc(NC(=O)CC4CC4)ccc3O[C@H]2[C@@H](CO)O1	0.6	4.9	-3.6	.	1.8
COCC[N+]1(C)CCCCC1	89.0*	10.3	-7.6	1.1	9.9
C[C@H](CO)N1C[C@H](C)[C@@H](CN(C)C(=O)Nc2ccccc2)Oc2ccc(NC(=O)Cc3cn(C)c4ccccc34)cc2C1=O	-2.4	-6.5	9.8	.	-16.5
S=C(NCc1ccc(Cl)cc1)Nc1ccccc1	-1.4	21.1	128.7*	.	-1.0
CC1CCC(C(C)C)C(OCC(O)CN2CCCC(C)C2)C1 (stereo not drawn)	4.4	-29.0	.	3.9	-0.9
O=C(NCc1ccco1)C(c1ccc(F)cc1)N(Cc1cccnc1)C(=O)Cn1nnc2ccccc21 (stereo not drawn)	.	3.9	101.8*	0.7	.
CCC[n+]1c(C)sc2c3c(ccc21)CCCC3	.	-0.5	4.1	-2.1	.
CC(Oc1ccc2ccc(=O)oc2c1)C(=O)NCCCn1ccnc1 (stereo not drawn)	-7.1	3.6	96.0*	-5.2	-3.1
Cc1ccc(C(=O)Nc2ccc(C(=O)/C=C/c3cccs3)cc2)cc1	.	-3.2	-3.4	-4.9	.
Cc1nn2c3ccccc3n(Cc3ccccc3)c2nc1=O	.	-4.1	118.2*	-3.1	.
CCC(=O)c1ccc(OCC(=O)O)cc1	.	-7.2	106.8*	-1.8	.
Cn1cnc2nc[nH]c2c1=S	-4.0	6.9	74.8*	-9.3	7.2
C[C@H](CO)N1C[C@H](C)[C@@H](CN(C)C(=O)NC2CCCCC2)Oc2c(NC(=O)c3nc4ccccc4s3)cccc2C1=O	.	26.0	-43.9	.	4.8
COc1ccc(NC(=O)NCCN2CCc3ccccc3C2)cc1	.	0.2	.	-3.9	.
COC(=O)C(Cc1ccc(OC(=O)c2ccc(C(F)(F)F)cc2)cc1)N1Cc2ccccc2C1=O (stereo not drawn)	.	0.3	-3.0	-4.5	.
CCOC(=O)C1Cc2ccccc2C(=O)O1 (stereo not drawn)	.	-8.1	0.8	1.6	.
COc1ccc(CC(=O)N2CCCC(C)C2)cc1 (stereo not drawn)	.	-7.9	.	-5.5	.
O=C(Nc1ccccc1)N1CCCCN2[C@H](CO)[C@H](c3ccc(C#Cc4ccccn4)cc3)[C@H]2C1	1.9	-5.7	.	.	90.7*
COC(=O)c1cc(OC)c(OC)cc1NC(=O)Nc1cccc(C(C)=O)c1	-1.8	4.6	114.1*	-3.7	8.0
C[C@H]1CN([C@@H](C)CO)C(=O)c2cc(NC(=O)C3CCCCC3)ccc2O[C@@H]1CN(C)S(=O)(=O)c1cn(C)cn1	-1.3	4.1	2.7	.	-1.5
SMILES	ERAP1 HTS inh	PGC1a acetyl inh	C2C12 statin	Rtt109 Vps75	S100A4 MyoIIA
COc1ccc(NC(=O)N(C)C[C@H]2Oc3ccc(NS(=O)(=O)c4c(C)noc4C)cc3C(=O)N([C@H](C)CO)C[C@@H]2C)cc1	-0.6	-0.9	123.6*	-16.5	-7.1
Cc1cc(N2CC(C(=O)O)CC2=O)ccc1Br (stereo not drawn)	.	10.8	75.6*	9.1	.
O=C(C[C@@H]1C=C[C@@H](NC(=O)C2CC2)[C@H](CO)O1)NC1CCC1	-0.2	12.7	4.8	.	-1.1
C[C@@H]1CN([C@H](C)CO)C(=O)c2cc(NS(C)(=O)=O)ccc2O[C@@H](C)CCCCO[C@H]1CN(C)S(=O)(=O)c1ccccc1	-2.1	6.0	-1.8	.	7.5
CCn1c(-c2ccc(-c3ccccc3)cc2)c[nH]c1=S	.	-4.4	124.9*	-8.1	.
O=C(CN1C(=O)NC2(CCCC2)C1=O)Oc1ccc2ccc(=O)oc2c1	56.9*	-0.1	6.4	i	-2.2
N#Cc1ccc(-c2ccc3c(c2)[C@@H]2[C@@H](CCN2C(=O)c2ccccc2F)[C@@H](CO)N3)cc1	-2.8	10.6	5.3	.	-9.9
COc1ccc(S(=O)(=O)N(C)C[C@H]2OCCCC[C@H](C)Oc3ccc(NC(=O)CCC(F)(F)F)cc3C(=O)N([C@H](C)CO)C[C@@H]2C)cc1	-1.7	5.3	.	.	-23.5
CCCN1CCN(C(=O)Nc2ccc(C(=O)OCC)cc2)CC1	.	-2.2	108.9*	2.0	.
CC(=O)Nc1nnc(CCS(=O)(=O)c2ccc(C)c(C)c2)s1	-2.0	-0.2	-3.8	58.8*	-2.6
CCc1c(C)c2cc(Cl)c(O)c(CN(CC)CC)c2oc1=O	84.8*	-14.1	7.9	i	-1.9
Cc1ccc(NC(=O)Cn2cccc2)c(Br)c1	.	8.0	3.3	7.5	.
CNC[C@H]1Oc2c(NC(=O)Nc3ccc(C(F)(F)F)cc3)cccc2C(=O)N([C@@H](C)CO)C[C@H]1C	0.1	-3.5	-57.7	.	93.3*
C[C@H](CO)N1C[C@H](C)[C@@H](CN(C)S(=O)(=O)c2cn(C)cn2)Oc2c(cccc2N(C)C)C1=O	-5.3	-3.7	3.2	.	7.3
Cc1cccc(NC(=O)CSc2cn[nH]n2)c1	-2.1	.	6.5	-2.9	2.9
O=c1cc(-c2ccncc2)oc2ccccc12	.	22.9	115.1*	-7.5	.
C[C@@H]1CN([C@H](C)CO)C(=O)Cc2cc(NC(=O)Cc3cn(C)c4ccccc34)ccc2O[C@H]1CN(C)Cc1ccc(-c2ccccc2)cc1	-2.0	-7.5	93.0*	.	33.7
COc1ccc(NC(=O)CCNS(=O)(=O)c2cc(Br)cnc2N)c(OC)c1	2.0	6.7	-0.2	-10.6	-1.0
C=CCc1c(C)[nH]c2ccc(C)cc2c1=O	.	-0.5	95.1*	-5.0	.
CCc1ccc(NC(=O)Cn2c(=O)n(CCCC(=O)NCc3ccco3)c(=O)c3ccccc32)cc1	.	-12.7	.	-8.1	.
